Measured values pooled from the literature.
Protocols differ between the studies behind these lines.
Target: Serine/threonine-protein kinase N1 (PKN1, Homo sapiens, UniProt Q16512)

`C[C@@H]1CCN(c2nccc(-c3cnn4ncccc34)n2)C1` has a remaining binding of 84% (binding; 1 µM).
For `CCc1ccccc1C(=O)Nc1n[nH]c2c(C)c(F)c(C3C(C#N)=C(C)N(C)C(C)=C3C#N)cc12`, the remaining binding was 100% (cell-free assay, competition with immobilised ligand; 1 µM).
The remaining binding of `O=C(Nc1c[nH]nc1C(=O)NC1CCNCC1)c1cc(F)cc(F)c1` is reported as 100% (binding, competition with immobilised ligand; 1 µM).
The remaining binding of `F[C@@H]1CCN(c2nccc(-c3cnn4ncccc34)n2)C1` is reported as 100% (binding; 1 µM).
`O=C(NS(=O)(=O)c1ccc(NCC2CCOCC2)c([N+](=O)[O-])c1)c1ccc(N2CCN(Cc3ccc(C(F)(F)F)cc3-c3ccc(Cl)cc3)CC2)cc1Oc1cnc2[nH]ccc2c1` gave a remaining binding of 100% (cell-free assay, competition with immobilised ligand; 1 µM).
With `O=C(c1ccc(Nc2ncc(Cl)c(-c3ccc(Cl)s3)n2)cc1)N1CCC(N2CCCC2)CC1` the remaining binding was 25% (binding, competition with immobilised ligand; 1 µM).
For `C=CC(=O)N1CCC(C(=O)NCC(=O)N2CCN(c3nc(-c4cnc(N)nc4C(F)F)nc(N4CCOCC4)n3)CC2)CC1`, the remaining binding was 83% (binding, competition with immobilised ligand; 1 µM).
For `O=C(NCCCN1CCOCC1)c1ccc(Nc2ncc(Cl)c(-c3ccc(Cl)s3)n2)cc1`, the remaining binding was 39% (binding, competition with immobilised ligand; 1 µM).
`N[C@H]1CCN(c2nccc(-c3cnn4ncccc34)n2)C1` gave a remaining binding of 86% (binding; 1 µM).
With `Cc1cc(C)c(-n2ccn3nc(-c4cccnc4)cc23)cc1NC(=O)c1cc(C#N)cc(S(F)(F)(F)(F)F)c1` the remaining binding was 96.7% (cell-free assay, competition with immobilised ligand; 0.1 µM).
`CCN1CCN(Cc2ccc(C(=O)Nc3ccc(C)c(Oc4ccc5c(c4)CC(=O)N5)c3)cc2C(F)(F)F)CC1` has a remaining binding of 100% (binding, competition with immobilised ligand; 1 µM).
The remaining binding of `COc1ncc2cc3ccccc3nc2c1C#N` is reported as 100% (cell-free assay, competition with immobilised ligand; 5 µM).
With `CN(C)c1nccc(-c2cnn3ncccc23)n1` the remaining binding was 98% (binding; 1 µM).
With `FC(F)(F)Oc1cccc(-c2cnc3ccc(-c4ccncc4)nn23)c1` the remaining binding was 67% (cell-free assay, competition with immobilised ligand; 5 µM).
`CN(C)c1ncc(F)c(-c2cnn3ncccc23)n1` gave a remaining binding of 100% (binding; 1 µM).
`COc1cnc(Nc2cccc(S(N)(=O)=O)c2)nc1N1CCN(c2ccccc2)C(=O)C1` gave a remaining binding of 98% (binding, competition with immobilised ligand; 1 µM).
The remaining binding of `COc1ccc2c(c1)O[C@@H](c1ccc(OC)c(OC)c1)C[C@H]2NC(=O)C1(c2ccc3c(c2)OC(F)(F)O3)CC1` is reported as 96% (cell-free assay, competition with immobilised ligand; 1 µM).
For `O=C(c1ccc(Nc2ncc(Cl)c(-c3cc4ccccc4s3)n2)cc1)N1CCC(N2CCCC2)CC1`, the remaining binding was 3.4% (binding, competition with immobilised ligand; 1 µM).
The remaining binding of `CN(C)c1nccc(-c2cnc3ncccn23)n1` is reported as 100% (binding; 1 µM).
The remaining binding of `C[C@H](c1ccc(F)cc1)N(Cc1cccc(C(=O)O)c1)C(=O)c1cnc2ccccc2c1` is reported as 100% (cell-free assay, competition with immobilised ligand; 1 µM).
The remaining binding of `COc1ccnn2ncc(-c3ccnc(N(C)C)n3)c12` is reported as 74% (binding; 1 µM).
With `CNC(=O)Nc1ccc2c(c1)[C@@]1(CC2)OC(=O)N(CC(=O)N(Cc2ccc(F)cc2)[C@@H](C)C(F)(F)F)C1=O` the remaining binding was 98% (cell-free assay, competition with immobilised ligand; 1 µM).
